# MEKK2wt PB1 HTS – modulators of MEK5 binding to wildtype MEKK2, primary screen, biochemical, multiplex bead flow cytometry, Alexa488-MEK5 | Mitogen-activated protein kinase kinase kinase 2 (Homo sapiens), Q9Y2U5 | Alexa488-MEK5 binding to MEKK2 WT; actives lie on both sides | binding response (% of control), % at 10 µM | 1.1% of 290,000 active | AID 1531, 2009; in the data active means binding response below about 67% or above about 130%
# MEKK2 mut-MEK5 – MEK5 binding signal on mutant MEKK2 PB1, primary screen, biochemical, multiplex bead flow cytometry, Alexa488-MEK5 | Alexa488-MEK5 binding to MEKK2 mutant | percent response, % at 10 µM | 0.35% of 290,000 active; in the data active means percent response above about 24%, passing the limit was not always enough
# IMP-1 inh-1 – IMP-1 metallo-beta-lactamase inhibitors, primary screen, biochemical, epi-absorbance readout, Pseudomonas aeruginosa enzyme; metallo-beta-lactamase IMP-1 (Pseudomonas aeruginosa); purified IMP-1, nitrocefin hydrolysis, epi-absorbance fluorescence; inhibition, % at 5.6 µM; 0.45% of 290,000 active; AID 1556, 2009;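 active means inhibition above the mean plus 3 SD of all compounds in the same screening run, cut at about 4.5% in these data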;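 further: 0% = IMP-1 with DMSO and 100% = DMSO wells lacking enzyme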
#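 system = purified recombinant IMP-1 beta-lactamase | amount = 0.2 nM IMP-1, as dispensed | medium = HEPES buffer pH 7.1 with ZnSO4 and Brij 35 | times = 25 °C, 15 min preincubation, 25 min reaction | detection = plate fluorescence quenching by hydrolysis product, ex 480/em 530 nm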
# MEKK3 PB1 HTS – modulators of MEKK3-MEK5 PB1 binding, primary screen, biochemical, wildtype MEKK3, multiplex bead flow cytometry, Alexa488-MEK5 | binding response (% of control), % at 10 µM | 1.4% of 290,000 active | bead-based flow cytometry, Alexa488-MEK5 binding to MEKK3; actives lie on both sides; 0 = blocked by unlabeled MEK5, 100 = vehicle;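 active means binding response more than 3 SD above or below the average of its plate-row segment, actives on both sides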;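 further: Alexa488 bead fluorescence after subtracting the streptavidin-only scavenger bead signal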
# VIM-2 inh – VIM-2 metallo-beta-lactamase inhibitors, primary screen, biochemical, epi-absorbance readout, Pseudomonas aeruginosa enzyme; inhibition, % at 5.6 µM; 0.89% of 290,000 active; purified VIM-2, nitrocefin hydrolysis, epi-absorbance fluorescence;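 active means inhibition above the mean of all tested compounds plus 3 SD, cutoff set per screening run, cut at about 7.5% in these data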;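 further: red hydrolysis product quenches plate fluorescence so inhibitors raise well fluorescence; 0% = enzyme with DMSO and 100% = DMSO without enzyme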
# IMP-1 inh-2 – IMP-1 metallo-beta-lactamase inhibitors, confirmation, selectivity assay for selective VIM-2 inhibitor project, biochemical, epi-absorbance readout, triplicate. shares compounds with VIM-2 inh. purified IMP-1, nitrocefin hydrolysis, epi-absorbance fluorescence. inhibition, % at 5.6 µM. 1,300 tested, under 10 active. AID 1856, 2009; call rule not given here;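 further: 0% = enzyme with vehicle and 100% = vehicle without enzyme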
# VIM-2 FRET ctr – VIM-2 inhibitors in FRET format, confirmation, artefact control for selective VIM-2 inhibitor project, biochemical, epi-absorbance artifact exclusion | shares compounds with VIM-2 inh | purified VIM-2, CCF2 FRET substrate hydrolysis | inhibition, % at 5.6 µM | 23% of 1,300 active;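 active means inhibition above the mean of all tested compounds plus 3 SD, cut at about 19% in these data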;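 further: 0% = VIM-2 plus DMSO and 100% = no enzyme wells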
# TEM-1 counter – TEM-1 serine beta-lactamase inhibitors, counter-screen for VIM-2 inhibitor project, biochemical, epi-absorbance, HTS | shares compounds with VIM-2 inh | Purified TEM-1, nitrocefin hydrolysis, epi-absorbance fluorescence | inhibition, % at 5.6 µM | 3% of 1,300 active | AID 1866, 2009;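 active means inhibition above that campaign's mean inhibition plus 3 SD, cut at about 0.46% in these data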;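 further: 0% = TEM-1 with DMSO and 100% = TEM-1 with 100 µM potassium clavulanate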
# Target sequence (P62593 whole entry, looked up): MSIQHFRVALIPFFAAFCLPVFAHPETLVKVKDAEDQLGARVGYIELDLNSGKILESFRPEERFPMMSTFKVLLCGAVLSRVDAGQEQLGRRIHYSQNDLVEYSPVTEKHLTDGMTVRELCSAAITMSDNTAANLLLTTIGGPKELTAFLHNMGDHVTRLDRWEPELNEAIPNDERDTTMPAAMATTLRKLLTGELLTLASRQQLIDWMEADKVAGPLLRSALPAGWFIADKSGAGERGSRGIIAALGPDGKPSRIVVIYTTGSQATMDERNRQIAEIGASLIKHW
# VIM-2 inh conf – VIM-2 metallo-beta-lactamase inhibitors, confirmation, biochemical, epi-absorbance, hits shared with IMP-1 screen; shares compounds with VIM-2 inh; purified VIM-2, nitrocefin hydrolysis; inhibition, % at 5.6 µM; 96% of 1,300 active; AID 2187, 2009;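 active means inhibition of the VIM-2 beta-lactamase enzyme above about 11% from the earlier first-round screen, limit read from the data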;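 further: 0% = VIM-2 with DMSO and 100% = buffer wells without enzyme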
# Starred values were filed as active, the others as inactive; . = not tested or not shown. Hits are enriched below; roughly 3.4% of the tested compounds scored in any of these assays.
SMILES,MEKK2wt PB1 HTS,MEKK2 mut-MEK5,IMP-1 inh-1,MEKK3 PB1 HTS,VIM-2 inh,IMP-1 inh-2,VIM-2 FRET ctr,TEM-1 counter,VIM-2 inh conf
N/C(=N\OC(=O)c1ccc([N+](=O)[O-])cc1)c1ccc(Br)cc1,105,4,-1,102,-1,.,.,.,.
C=CCSc1nc2ccccc2n2cnnc12,110,5,-1,104,10*,.,.,.,.
CC(C(=O)O)c1cccc(C(=O)c2ccccc2)c1 (stereo not drawn),55,-58,-5,90,18*,-2,52*,-6,34*
COC(=O)c1c(C(=O)OC)c2oc3ccccc3n2c1Cl,116,18,-3,118,14*,-2,2,-5,18*
CCOc1ccc(-n2c(Cc3cc(=O)[nH]c(=O)[nH]3)nnc2SC(C)C(=O)OC)cc1 (stereo not drawn),.,.,-2,.,-3,.,.,.,.
CCOC(=O)/C(=C/c1ccc(OC(=O)c2ccncc2)cc1)C(C)=O,88,-9,-3,98,-3,.,.,.,.
N#Cc1c(Cl)nc(N/N=C/c2ccccc2)c(Cl)c1Cl,111,12,-4,103,-4,.,.,.,.
Cc1c(OC(C)C(=O)NCCCN2CCOCC2)ccc2c1oc(=O)c1ccccc12 (stereo not drawn),99,3,-1,98,19*,-3,2,-11,29*
COc1cc(Nc2cc(C)nc3nc(C)nn23)cc(OC)c1OC,105,5,-2,101,13*,-3,-2,-6,33*
COc1cc(Oc2nc(C(F)(F)F)nc3ccccc23)ccc1C=O,92,-4,-1,97,14*,-3,-4,-5,24*
Cc1csc(NC(=O)c2ccoc2C)n1,89,-5,1,91,-1,.,.,.,.
COC(=O)c1ccccc1Nc1cc(C)nc2nc(C)nn12,106,-1,-1,106,13*,-3,2,-5,29*
Cc1ccccc1C(=O)Nc1cccc(-c2cn3ccccc3n2)c1,110,14,-2,104,-3,.,.,.,.
Cc1ccc(-c2ccc(/C=N/n3cnnc3)o2)cc1Cl,106,4,-4,104,21*,-4,-9,-7,45*
CN1CCN(CC(=O)Nc2cc(N(C)C)nc3ccccc23)CC1,102,1,-3,102,19*,-3,-2,-2,38*
CC(=O)Nc1ccc(OCCC[n+]2ccccc2)cc1,90,-12,1,99,0,.,.,.,.
CC(/C=N/NC(=O)NC1CCCCC1)=C\c1ccccc1,98,1,-1,101,-2,.,.,.,.
COc1ccccc1-n1c(C)nc2cc(C(=O)O)ccc21,105,8,-4,105,0,.,.,.,.
CC1=CC(=O)C(C(C)C)=C/C1=C(\c1cc(C(C)C)c(OP(=O)(O)O)cc1C)c1ccccc1C(=O)O,106,10,-2,105,18*,-2,32*,-3,25*
COc1ccc(Nc2nc(N3CCN(C)CC3)nc3ccccc23)c(OC)c1,116,3,-1,95,16*,-3,0,-7,28*
O=C1c2cccc3cccc(c23)C(=O)N1c1nncs1,105,4,0,104,13*,-3,4,-3,24*
CSc1nc(Cl)c(Cc2ccc(OC(C)C)cc2)c(N2CCOCC2)n1,97,-2,-2,97,-1,.,.,.,.
CCOC(=O)c1ccc(NC(=S)NCCCN2CCOCC2)cc1,101,-7,-2,95,-4,.,.,.,.
CCOC(=O)CNC(=O)CSc1ccc2nnc(-c3ccc(F)cc3)n2n1,99,8,-4,97,-2,.,.,.,.
CN(CCCNC(=O)c1cccn2c(=O)c3ccccc3nc12)Cc1ccccc1,134,32,-2,105,22*,-3,-3,-7,45*
SMILES,MEKK2wt PB1 HTS,MEKK2 mut-MEK5,IMP-1 inh-1,MEKK3 PB1 HTS,VIM-2 inh,IMP-1 inh-2,VIM-2 FRET ctr,TEM-1 counter,VIM-2 inh conf
CCCc1cc(=O)oc2cc(C)cc(OCC(=O)Nc3ccc(CN4CCOCC4)cc3)c12,110,2,-1,103,14*,-4,-2,-8,20*
Cc1cccc(C(=O)N2CC3(C)CC2CC(C)(C)C3)c1 (stereo not drawn),97,-3,1,95,-2,.,.,.,.
CN(C)C(=O)c1ccc(Nc2nc(-c3cccs3)nc3ccccc23)cc1,107,4,-1,103,22*,-3,0,-7,25*
COc1ccc(CCNCC(O)COc2ccc(Cl)cc2)cc1OC (stereo not drawn),117,9,-1,106,-2,.,.,.,.
O=C(NCCN1CCN(c2ccccc2)CC1)c1cccn2c(=O)c3ccccc3nc12,126,16,-3,102,3,.,.,.,.
CCCn1ncc(CN2CCC(CO)(Cc3ccc(OC)cc3)CC2)c1C,101,-1,-3,100,-3,.,.,.,.
CCN(CC)CCCNc1nc(SC)nc2sc3c(c12)CCN(C)C3,153*,30*,-1,99,13*,-3,-2,-5,21*
CCCNC(=S)N1CCN(CC)CC1,106,0,-3,126,0,.,.,.,.
Cc1cc(NCCCn2ccnc2)n2nc(-c3ccc(F)cc3)cc2n1,114,7,-1,107,41*,0,-12,3.0*,67*
Cc1ccc(-c2csc3n[nH]c(=S)n23)cc1,103,3,0,101,46*,-1,70*,-3,57*
